ChEMBL document CHEMBL3352088, “Novel derivatives of usnic acid effectively inhibiting reproduction of influenza A virus” (Bioorg Med Chem, 2014)

Assay: Antiviral activity against rimantidine, amantidine-resistant Influenza A virus (A/California/07/09(H1N1)) pdm09 infected in MDCK cells assessed as inhibition of viral replication after 1 hrs by hemagglutination assay
Format: functional, Influenza A virus (A/California/07/2009(H1N1))
Settings: read-out: ED50 (the source's name)
Summary of the method: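 MDCK cells were pre-incubated 1 h at 37°C with serial twofold compound dilutions in MEM containing 2 mM arginine, 2 mM glutamine and 2 microgram/mL trypsin, then infected and cultured 48 h at 36°C. Supernatant was mixed with 1% chicken erythrocytes for 1 h at room temperature to read hemagglutination titer. ED50 is the concentration that halves virus production versus untreated cells.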

Compound	EC50
CC(=O)c1c(O)c(C)c(O)c2c1OC1=Cc3c(c(C)nn3-c3ccccc3)C(=O)[C@@]12C	69.5 µM
CC(=O)c1c(O)c(C)c(O)c2c1OC1=Cc3c(c(C)nn3-c3ccccc3)C(=O)[C@]12C	56.3 µM
CC(=O)c1c(O)c(C)c(O)c2c1OC1=Cc3c(c(C)nn3-c3ccccc3)[C@@H](O)[C@@]12C	2.4 µM
CC(=O)c1c(O)c(C)c(O)c2c1OC1=CC(=O)/C(=C(/C)NCC(=O)O)C(=O)[C@@]12C	11.2 µM
CC(=O)c1c(O)c(C)c(O)c2c1OC1=CC(=O)/C(=C(/C)NCC(=O)O)C(=O)[C@]12C	10.7 µM
CC(=O)c1c(O)c(C)c(O)c2c1OC1=CC(=O)/C(=C(/C)NCCC(=O)O)C(=O)[C@@]12C	7.2 µM
CC(=O)c1c(O)c(C)c(O)c2c1OC1=CC(=O)/C(=C(/C)NCCC(=O)O)C(=O)[C@]12C	14.5 µM
CC(=O)C1=C(O)C=C2O[C@]34O[C@@]3(C(C)=O)C(=O)C(C)=C(O)[C@]4(O)[C@@]2(C)C1=O	10.6 µM
CC(=O)c1c(O)c(C)c(O)c2c1OC1=CC(=O)/C(=C(/C)NCCCC(=O)O)C(=O)[C@@]12C	35 µM
CSCC[C@H](N/C(C)=C1\C(=O)C=C2Oc3c(C(C)=O)c(O)c(C)c(O)c3[C@@]2(C)C1=O)C(=O)O	4.2 µM
CC(=O)C1=C(O)C[C@H]2Oc3c(C(C)=O)c(O)c(C)c(O)c3[C@@]2(C)C1=O	8.1 µM
CC(=O)c1c(O)c(C)c(O)c2c1OC1=CC(=O)/C(=C(/C)N[C@@H](CC(C)C)C(=O)O)C(=O)[C@@]12C	6.6 µM
CC(=O)c1c(O)c(C)c(O)c2c1OC1=CC(=O)/C(=C(/C)N[C@H](CC(=O)O)CC(C)C)C(=O)[C@]12C	6.6 µM
CC(=O)c1c(O)c(C)c(O)c2c1OC1=CC(=O)/C(=C(/C)NCCCC(=O)O)C(=O)[C@]12C	28 µM
CC(=O)c1c(O)c(C)c(O)c2c1OC1=Cc3c(c(C)nn3-c3cccc(C(F)(F)F)c3)C(=O)[C@@]12C	68.4 µM
CC(=O)c1c(O)c(C)c(O)c2c1OC1=Cc3c(c(C)nn3-c3ccccc3)[C@H](O)[C@]12C	12 µM
COc1c(C)c(O)c(C(=O)/C=C/c2ccccc2)c2c1[C@]1(C)C(=Cc3c(c(C)nn3-c3ccccc3)[C@H]1O)O2	32.7 µM
COc1c(C)c(O)c(C(=O)/C=C/c2ccc(Cl)cc2)c2c1[C@]1(C)C(=Cc3c(c(C)nn3-c3ccccc3)[C@H]1O)O2	55.1 µM
COc1ccccc1/C=C/C(=O)c1c(O)c(C)c(OC)c2c1OC1=Cc3c(c(C)nn3-c3ccccc3)[C@@H](O)[C@@]12C	82.7 µM
COc1ccc(/C=C/C(=O)c2c(O)c(C)c(OC)c3c2OC2=Cc4c(c(C)nn4-c4ccccc4)[C@@H](O)[C@@]23C)cc1OC	34.5 µM
COc1cccc(/C=C/C(=O)c2c(O)c(C)c(OC)c3c2OC2=Cc4c(c(C)nn4-c4ccccc4)[C@@H](O)[C@@]23C)c1OC	50.7 µM
COc1ccc(/C=C/C(=O)c2c(O)c(C)c(OC)c3c2OC2=Cc4c(c(C)nn4-c4ccccc4)[C@@H](O)[C@@]23C)c(OC)c1OC	32.8 µM
COc1cc(/C=C/C(=O)c2c(O)c(C)c(OC)c3c2OC2=Cc4c(c(C)nn4-c4ccccc4)[C@@H](O)[C@@]23C)cc(OC)c1OC	8.2 µM
COc1ccc(OC)c(/C=C/C(=O)c2c(O)c(C)c(OC)c3c2OC2=Cc4c(c(C)nn4-c4ccccc4)[C@@H](O)[C@@]23C)c1	25.9 µM
COc1ccc(/C=C/C(=O)c2c(O)c(C)c(OC)c3c2OC2=Cc4c(c(C)nn4-c4ccccc4)[C@@H](O)[C@@]23C)c(OC)c1	25.9 µM
COc1c(C)c(O)c(C(=O)/C=C/c2ccc(SC)cc2)c2c1[C@]1(C)C(=Cc3c(c(C)nn3-c3ccccc3)[C@H]1O)O2	53 µM
COc1cccc(/C=C/C(=O)c2c(O)c(C)c(OC)c3c2OC2=Cc4c(c(C)nn4-c4ccccc4)C(=O)[C@@]23C)c1OC	8.7 µM
COc1ccc(-c2cc(-c3c(O)c(C)c(OC)c4c3OC3=Cc5c(c(C)nn5-c5ccccc5)[C@@H](O)[C@@]34C)n[nH]2)cc1	102 µM

Compound	EC50
COc1c(C)c(O)c(C(=O)/C=C/c2ccccc2)c2c1[C@@]1(C)C(=Cc3c(c(C)nn3-c3ccccc3)[C@@H]1O)O2	60.6 µM
COc1c(C)c(O)c(C(=O)/C=C/c2ccc(Cl)cc2)c2c1[C@@]1(C)C(=Cc3c(c(C)nn3-c3ccccc3)[C@@H]1O)O2	79.4 µM
COc1ccccc1/C=C/C(=O)c1c(O)c(C)c(OC)c2c1OC1=Cc3c(c(C)nn3-c3ccccc3)[C@H](O)[C@]12C	64.9 µM
COc1cccc(/C=C/C(=O)c2c(O)c(C)c(OC)c3c2OC2=Cc4c(c(C)nn4-c4ccccc4)[C@H](O)[C@]23C)c1OC	76.4 µM
CC(=O)C1=C(O)C=C2Oc3c4c(c(C)c(O)c3[C@]2(C)C1=O)OCC4=O	64.3 µM
CC(=O)C1=C(O)C=C2Oc3c4c(c(C)c(O)c3[C@@]2(C)C1=O)OCC4=O	64.3 µM
COc1ccccc1/C=C1\Oc2c(C)c(O)c3c(c2C1=O)OC1=CC(O)=C(C(C)=O)C(=O)[C@@]13C	4.8 µM
CC(=O)C1=C(O)C=C2Oc3c4c(c(C)c(O)c3[C@@]2(C)C1=O)O/C(=C\c1ccc(Br)cc1)C4=O	4.7 µM
CC(=O)C1=C(O)C=C2Oc3c4c(c(C)c(O)c3[C@@]2(C)C1=O)O/C(=C\c1ccncc1)C4=O	7.7 µM
CC(=O)C1=C(O)C=C2Oc3c4c(c(C)c(O)c3[C@@]2(C)C1=O)O/C(=C\c1cccnc1)C4=O	7 µM
CC(=O)C1=C(O)C=C2Oc3c(C(=O)CSc4nc5ccccc5s4)c(O)c(C)c(O)c3[C@@]2(C)C1=O	29.5 µM
CC(=O)C1=C(O)C=C2Oc3c(C(=O)CSc4nc5ccccc5o4)c(O)c(C)c(O)c3[C@@]2(C)C1=O	2 µM
CC(=O)C1=C(O)C=C2Oc3c(C(=O)CSCc4ccccc4)c(O)c(C)c(O)c3[C@@]2(C)C1=O	2.1 µM
CC(=O)C1=C(O)C=C2Oc3c(C(=O)CSCc4ccc(C)cc4)c(O)c(C)c(O)c3[C@@]2(C)C1=O	2.1 µM
CC(=O)C1=C(O)C=C2Oc3c(C(=O)CSCc4ncccc4C(=O)O)c(O)c(C)c(O)c3[C@@]2(C)C1=O	56.3 µM
COc1c(C)c(O)c2c(c1C(=O)CSC1=NCCS1)OC1=CC(O)=C(C(C)=O)C(=O)[C@@]12C	14.7 µM
COc1ccc2[nH]c(SCC(=O)c3c(OC)c(C)c(O)c4c3OC3=CC(O)=C(C(C)=O)C(=O)[C@@]34C)nc2c1	24.3 µM
COc1c(C)c(O)c2c(c1C(=O)CSc1nc3ccccc3o1)OC1=CC(O)=C(C(C)=O)C(=O)[C@]12C	23.7 µM
COc1c(C)c(O)c2c(c1C(=O)CSCCC(=O)O)OC1=CC(O)=C(C(C)=O)C(=O)[C@@]12C	161 µM
CC(=O)C1=C(O)C=C2Oc3c(C(C)=O)c(OC(F)(Cl)C(F)F)c(C)c(O)c3[C@@]2(C)C1=O (stereo not given in full)	7.2 µM
CC(=O)C1=C(O)C=C2Oc3c(C(C)=O)c(OC(=O)c4ccccc4Br)c(C)c(OC(=O)c4ccccc4Br)c3[C@@]2(C)C1=O	7.8 µM
CC(=O)C1=C(O)C=C2O[C@@]34O[C@]3(C(C)=O)C(=O)C(C)=C(O)[C@@]4(O)[C@]2(C)C1=O	28.7 µM
CC(=O)[C@@]12O[C@@]13OC1=Cc4c(c(C)nn4-c4ccccc4)C(=O)[C@]1(C)[C@@]3(O)C(O)=C(C)C2=O	13.4 µM
COc1c(C)c(O)c(C(C)=O)c2c1[C@]1(C)C(=Cc3c(c(C)nn3-c3ccccc3)CC13CO3)O2 (single isomer, unassigned; (+))	262 µM
COc1c(C)c(O)c(C(=O)/C=C/c2ccccc2)c2c1[C@]1(C)C(=Cc3c(c(C)nn3-c3ccccc3)CC13CO3)O2 (single isomer, unassigned; (+))	5.5 µM
CC(=O)C1=C(O)C=C2Oc3c(C(C)=O)c(O)c(C)c(O)c3[C@@]2(C)C1=O [(+)-USNIC ACID]	51.7 µM
CC(=O)C1=C(O)C=C2Oc3c(C(C)=O)c(O)c(C)c(O)c3[C@]2(C)C1=O [(-)-USNIC ACID]	13.1 µM
